How the values were obtained:
[1] = tested on: Leishmania donovani; experiment: Antileishmanial activity against Leishmania donovani MHOM/IN/00/DEVI promastigote after 72 hrs by MTT assay; assay type: functional, organism-based
Outline: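 Promastigotes were seeded at 10⁶ parasites/mL in medium containing penicillin and streptomycin, with a range of compound concentrations in duplicate (DMSO under 0.5% v/v final). After MTT addition, plates stood 6 h at 27 °C and were spun at 900 G for 10 min. The pellet was dissolved in DMSO and read at 570 nm. IC50 (50% loss of metabolic activity versus control) came from nonlinear dose-response regression.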

[2] = tested on: J774.A1; experiment: Cytotoxic activity against mouse J774A1 cells after 72 hrs by MTT assay; assay type: cell-based; settings: J774.A1, 72 h
Outline: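 J774A.1 macrophages were grown in medium with 10% FCS, 2 mM L-glutamine, penicillin and streptomycin. Cells were seeded at 5 × 10⁴ cells/mL with a concentration range in duplicate (DMSO under 0.5% v/v final) and held 72 h at 37 °C, 6% CO₂. MTT was added at 0.5 mg/mL in RPMI 1640 for 2 h at 37 °C. Formazan was dissolved in DMSO and read at 570 nm. IC50 came from nonlinear regression, as the mean of three independent experiments.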

[3] = Selectivity index, ratio of IC50 for mouse J774A1 cells to IC50 for Leishmania donovani MHOM/IN/OO/DEVI promastigote; assay type: toxicity, cell-based, J774.A1; settings: read-out: Ratio IC50

## CC1(Cc2ccccc2)CC(S(=O)(=O)c2ccc(I)cc2)=C(c2ccc(/C(N)=N/O)cc2)O1 (stereo unspecified)
[1]
  IC50: 6.89 µM
[2]
  IC50: 11.8 µM
[3]
  selectivity ratio: 1.72

## N=C(N)c1ccc(OCCCCCOc2ccc(C(=N)N)cc2)cc1 [PENTAMIDINE]
[1]
  IC50: 6.29 µM
[2]
  IC50: 1.03 µM
[3]
  selectivity ratio: 0.16

## C[C@@H]1[C@H](O)[C@@H](C)/C=C/C=C/C=C/C=C/C=C/C=C/C=C/[C@H](O[C@@H]2O[C@H](C)[C@@H](O)[C@H](N)[C@@H]2O)C[C@@H]2O[C@](O)(C[C@@H](O)C[C@@H](O)[C@H](O)CC[C@@H](O)C[C@@H](O)CC(=O)O[C@H]1C)C[C@H](O)[C@H]2C(=O)O [AMPHOTERICIN B]
[1]
  IC50: 0.77 µM
[2]
  IC50: 3.14 µM
[3]
  selectivity ratio: 4.08

## CC1(Cc2ccccc2)CC(S(=O)(=O)c2ccc(/C(N)=N\O)cc2)=C(c2ccc(C(F)(F)F)cc2)O1 (stereo unspecified)
[1]
  IC50: 8.46 µM
[2]
  IC50: 11.9 µM
[3]
  selectivity ratio: 1.4

## CC1(Cc2ccccc2)CC(S(=O)(=O)c2ccc([N+](=O)[O-])cc2)=C(c2ccc(/C(N)=N/O)cc2)O1 (stereo unspecified)
[1]
  IC50: 19.4 µM
[2]
  IC50: 50.6 µM
[3]
  selectivity ratio: 2.61

## CC1(Cc2ccccc2)CC(S(=O)(=O)c2ccc(Br)cc2)=C(c2ccc(/C(N)=N/O)cc2)O1 (stereo unspecified)
[1]
  IC50: 5.21 µM
[2]
  IC50: 20.1 µM
[3]
  selectivity ratio: 3.85

## COc1cccc2c1C(=O)c1c(O)c3c(c(O)c1C2=O)C[C@@](O)(C(=O)CO)C[C@@H]3O[C@H]1C[C@H](N)[C@H](O)[C@H](C)O1 [DOXORUBICIN]
[2]
  IC50: 0.02 µM

## CC1(Cc2ccccc2)CC(S(=O)(=O)c2ccc(C(F)(F)F)cc2)=C(c2ccc(/C(N)=N/O)cc2)O1 (stereo unspecified)
[1]
  IC50: 7.89 µM
[2]
  IC50: 30.5 µM
[3]
  selectivity ratio: 3.87

## CC1(Cc2ccccc2)CC(S(=O)(=O)c2ccc(Cl)cc2)=C(c2ccc(/C(N)=N/O)cc2)O1 (stereo unspecified)
[1]
  IC50: 7.4 µM
[2]
  IC50: 27.4 µM
[3]
  selectivity ratio: 3.71

## CC1(Cc2ccccc2)CC(S(=O)(=O)c2ccc(/C(N)=N\O)cc2)=C(c2ccc(F)cc2)O1 (stereo unspecified)
[1]
  IC50: 30.7 µM
[2]
  IC50: 36.2 µM
[3]
  selectivity ratio: 1.18

## CC1(Cc2ccccc2)CC(S(=O)(=O)c2ccc(/C(N)=N\O)cc2)=C(c2ccc([N+](=O)[O-])cc2)O1 (stereo unspecified)
[1]
  IC50: 18.8 µM
[2]
  IC50: 18.5 µM
[3]
  selectivity ratio: 0.98

## CC1(Cc2ccccc2)CC(S(=O)(=O)c2ccc(F)cc2)=C(c2ccc(/C(N)=N/O)cc2)O1 (stereo unspecified)
[1]
  IC50: 7.15 µM
[2]
  IC50: 45.5 µM
[3]
  selectivity ratio: 6.37

## COc1ccc(S(=O)(=O)C2=C(c3ccc(/C(N)=N/O)cc3)OC(C)(Cc3ccccc3)C2)cc1 (stereo unspecified)
[1]
  IC50: 7.49 µM
[2]
  IC50: 9.03 µM
[3]
  selectivity ratio: 1.21

## CC1(Cc2ccccc2)CC(S(=O)(=O)c2ccc(/C(N)=N\O)cc2)=C(c2ccc(Br)cc2)O1 (stereo unspecified)
[1]
  IC50: 8.95 µM
[2]
  IC50: 9.78 µM
[3]
  selectivity ratio: 1.09

## CC1(Cc2ccccc2)CC(S(=O)(=O)c2ccc(/C(N)=N\O)cc2)=C(c2ccc(I)cc2)O1 (stereo unspecified)
[1]
  IC50: 6.63 µM
[2]
  IC50: 8.08 µM
[3]
  selectivity ratio: 1.22

## CC1(Cc2ccccc2)CC(S(=O)(=O)c2ccc(/C(N)=N\O)cc2)=C(c2ccc(Cl)cc2)O1 (stereo unspecified)
[1]
  IC50: 9.87 µM
[2]
  IC50: 7.05 µM
[3]
  selectivity ratio: 0.71

— ChEMBL document CHEMBL1795266, “Synthesis and evaluation of monoamidoxime derivatives: toward new antileishmanial compounds” (Eur J Med Chem, 2011)
